From PubChem BioAssay
MT stabilizer: microtubule stabilizers in HeLa cells; HeLa tubulin immunostaining HCS, 24 h; share of cells brighter than vehicle mean+2SD; % tubulin-high responders, % at 10 µM; 200,000 tested, 0.83% active; AID 2205;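 active = plate Z-score above 3 for both tubulin-high and condensed-nucleus cell shares, with cell loss under 80%, at 10 µM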;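 note: anti alpha tubulin signal scored within the nucleus-defined area of each cell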
APP transl inh: APP translation inhibition; 190,000 tested, 0.82% active; SH-SY5Y APP 5'UTR-luciferase reporter, luminescence; inhibition, % at 2 µM;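 active = inhibition above a set limit, derived from the sample mean plus 3 SD, cut at about 45% in these data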
Ba/F3 V617F tox: loss of viability in JAK2V617F-driven Ba/F3 cells | inhibition, % at 5.6 µM | 220,000 tested, 1.1% active | Ba/F3 EpoR-JAK2V617F viability, ATP luminescence;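 active = inhibition above the campaign mean plus 3 SD over all tested compounds, cut at about 24% in these data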;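 note: cytokine-independent growth of Ba/F3 cells driven by EpoR plus mutant JAK2; 0% = DMSO-treated cells and 100% = JAK inhibitor I control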
b-catenin transl: alters nuclear translocation of beta-catenin in HeLa cells | immunofluorescence imaging | nuclear translocation activity, % at 5 µM | 190,000 tested, 0.3% active | AID 1665;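 active = nuclear translocation activity above 50% at 5 µM, with a well cell count of 50 or more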;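 note: per-cell ratio of nuclear to cytoplasmic median beta-catenin stain intensity; plate controls were DMSO negative control for no effect and GSK-3 inhibitor IX positive control for full effect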
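Test system: human HeLa cells, native beta-catenin. Compound dosing: 5 µM primary single dose, 0.1% DMSO, 0.02–20 µM confirmation series. Incubation: compound exposure 24 h at 37°C. Detection: beta-catenin immunostaining with DAPI counterstain, 20x imaging, 6 fields/well. Read-out basis: Nuclear/cytoplasmic beta-catenin signal ratio, % activation.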
L major viab: Leishmania major promastigote growth inhibition | 200,000 tested, 9% active | AID 1063 | Leishmania major promastigotes, resazurin fluorescence viability | inhibition, % at 10 µM; in the data active = inhibition above about 50%;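 note: promastigotes grown with compound for 44 hours at 28 °C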
BaF3 tox: reduces parental Ba/F3 cell viability, JAK2V617F counter-screen | CellTiter-Glo ATP luminescence | inhibition, % at 5.6 µM | 220,000 tested, 1.1% active | AID 1486;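 active = inhibition above a per-campaign cutoff, the mean inhibition of all tested compounds plus 3 SD, cut at about 27% in these data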;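 note: 0% = DMSO wells and 100% = JAK Inhibitor I control wells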
Starred values were filed as active, the others as inactive; · = no result given. Sampled rows, rich in hits. Any-hit rate of the full collection: about 9.6%.

SMILES	MT stabilizer	APP transl inh	Ba/F3 V617F tox	b-catenin transl	L major viab	BaF3 tox
Cc1ccc(NC(=O)NNC(=O)Cn2nc(-c3ccccc3)c(-c3ccccc3)c(C#N)c2=O)cc1	27*	7	1	0	-6	-1
CCC(C)NCCCOc1ccc(C)cc1OC (centres undefined)	5	-7	4	0	1	5
CCOC(=O)N1CCN(CC(O)COC2CC(C)CCC2C(C)C)CC1 (centres undefined)	3	-13	10	-2	95*	10
CC(=O)Nc1ccc(Cc2ccc3[nH]c(=O)cc(C)c3c2)cc1	·	·	-2	1	·	-2
CC(C)NC(=S)N/N=C/C1=CCC2CC1C2(C)C (centres undefined)	6	-14	4	1	100*	7
Nc1ccccc1N=Cc1ccc(-c2cccc(Cl)c2)o1	4	-91	2	-1	46	7
O=C(NCC1CCCO1)C1CCCN(Cc2cnn(-c3ccccc3)c2-n2cccc2)C1 (centres undefined)	2	2	5	-2	31	7
COc1ccc(/C=C(/C(=O)c2cccs2)N2C=CC=CC2=C(C#N)C#N)cc1	7	82*	-3	1	0	-1
CCN(CC)CCNCc1ccc(-c2ccc(Cl)cc2)o1	4	-2	1	0	91*	9
COC(=O)N/N=C/c1c(C)nn(-c2cccc(Cl)c2)c1Cl	8	-12	-1	45	26	6
COc1ccc(Cl)cc1NC(=O)N1CCN(CCc2ccccc2)CC1	2	-11	0	-1	1	1
O=C(C1CCCN(S(=O)(=O)c2cccs2)C1)N1CCN(C2CCCCC2)CC1 (centres undefined)	6	2	-4	3	83*	0
Clc1cccc(Cl)c1Cn1nnc(N2CCCC2)n1	·	·	34*	0	·	61*
C(=N\n1cnnc1)/c1ccccc1OCCOc1ccccc1	3	-36	-4	-3	16	-3
O=C(C1=C[C@H](c2ccc3c(c2)OCO3)C[C@H](OCCCCO)O1)N1CCN(Cc2ccc3c(c2)OCO3)CC1	1	-13	8	2	51*	-1
O=C(/C=C\c1ccccc1OC(=O)c1ccccc1F)c1cc2ccccc2o1	3	-87	0	2	52*	5
Cc1ccc(C(=O)NC(=S)N2CCN(C)CC2)cc1	1	52*	-3	2	4	2
C=CCNC(=O)c1onc(CSc2ccc(Cl)cc2)c1C(=O)NCC=C	·	·	·	-1	·	·
CC1CN(CCCSc2ccc(Cl)cc2)CC(C)O1 (centres undefined)	2	1	3	4	85*	8
Brc1ccc(-c2cn3c(n2)CCc2ccc4cccnc4c2-3)cc1	3	-8	-3	-2	100*	3
Cc1cc(=O)oc2cc(OCc3nnc(-c4ccccc4Br)o3)ccc12	12	-7	-5	1	2	-1
O=C(CN1CCCc2ccccc21)N/N=C/c1ccc(O)cc1O	4	-52	-3	-3	98*	4
CN1CCN(CC#CCn2c3ccccc3c3ccccc32)CC1	2	0	0	-2	44	8
CCOC(=O)c1cc2c(=O)n3cccc(C)c3nc2n(Cc2ccco2)c1=NC(=O)c1cccnc1	3	3	1	·	86*	2
CC(C)(C)[C@H]1C=C(C(N)=O)O[C@@H](OCCCCO)C1	·	·	·	-2	·	·
CO/N=C(/CS(=O)(=O)c1ccc(C)cc1)c1ccc(OC)cc1	13	0	-3	·	80*	1
O=C1C[C@H]2[C@H](CO)[C@@H](OC(=O)c3ccc(-c4ccccc4)cc3)C[C@H]2O1	·	·	2	0	·	3
COc1cccc(OC)c1C(=O)Nc1cc(C)nn1-c1nc2ccccc2[nH]1	9.3*	10	-4	0	66*	0
C/C=C/c1ccc(OCCOc2ccc(C=O)cc2)c(OC)c1	4	6	0	-2	82*	5
COc1ccc(-c2c(C)oc3c(CN4CCN(C)CC4)c(O)ccc3c2=O)cc1	5	37	1	-4	99*	6
